# High-throughput results: PubChem BioAssay, several laboratories
# PABP polyA inh: blocks human PABP binding to poly(A) RNA; fluorescence polarization; inhibition, % at 35 µM; 1% of 290,000 active; AID 2014;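 further: calls also rest on retests at 20 µM and on dose response follow-up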
# Target sequence (P11940 whole entry, looked up): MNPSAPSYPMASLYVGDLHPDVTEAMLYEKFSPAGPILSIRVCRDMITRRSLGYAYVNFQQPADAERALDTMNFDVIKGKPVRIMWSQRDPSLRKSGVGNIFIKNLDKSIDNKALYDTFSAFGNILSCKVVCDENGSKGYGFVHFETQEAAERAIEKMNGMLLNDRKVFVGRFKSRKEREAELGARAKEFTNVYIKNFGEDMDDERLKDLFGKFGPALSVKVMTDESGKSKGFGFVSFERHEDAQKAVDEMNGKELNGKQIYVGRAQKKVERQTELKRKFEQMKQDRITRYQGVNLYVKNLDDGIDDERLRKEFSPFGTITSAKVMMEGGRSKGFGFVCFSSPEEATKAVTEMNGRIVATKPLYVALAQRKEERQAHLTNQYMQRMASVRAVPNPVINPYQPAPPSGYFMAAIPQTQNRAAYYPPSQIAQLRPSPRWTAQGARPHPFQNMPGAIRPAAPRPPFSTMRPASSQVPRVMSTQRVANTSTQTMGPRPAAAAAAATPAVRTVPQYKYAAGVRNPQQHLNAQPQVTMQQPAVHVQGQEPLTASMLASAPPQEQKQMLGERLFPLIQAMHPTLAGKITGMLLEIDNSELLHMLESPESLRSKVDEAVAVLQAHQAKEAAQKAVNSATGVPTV
# DNA FID counter-1: fluorescent intercalator displacement, NS3 helicase counter-screen. DNA fluorescent intercalator displacement, fluorescence. inhibition, % at 7.9 µM. 0.17% of 290,000 active. AID 1845; in the data active means inhibition above about 37%;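 further: 0% = vehicle and 100% = reference compound; higher means more ethidium bromide displaced from hairpin DNA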
# HCV NS3 hel inh: blocks Hepatitis C virus NS3 helicase unwinding. NS3 helicase DNA unwinding, Cy5 molecular beacon fluorescence. inhibition, % at 10.9 µM. 0.56% of 290,000 active. AID 1800;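 active means inhibition above the mean of all tested compounds plus 3 SD, set per campaign, cut at about 35% in these data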;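 further: 0% = DMSO wells and 100% = thioflavine S control wells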
#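 Assay system: hepatitis C virus NS3 helicase domain fragment enzyme. Also added: annealed dual-labelled DNA beacon duplex, ATP-started. Timing: 1 h reaction at 25 °C, ATP-initiated. Technique: Cy5 fluorescence at 0 and 60 min, beacon hairpin quenching. Evaluation: % inhibition of unwinding. Replication: one well per compound.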
# eIF4H inh: inhibitors of RNA binding by human eIF4H | eIF4H fluorescence polarization binding assay | inhibition, % at 35 µM | 0.94% of 290,000 active | AID 2012;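 further: calls also rest on retests at 20 µM and on dose response follow-up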
# HCV core dimer: blocks dimerization of HCV core protein; TR-FRET GST/Flag-core106 dimerization, 1536-well; inhibition, % at 5 µM; 0.33% of 300,000 active;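 active means inhibition above the mean of all tested compounds plus 3 SD, set per screening campaign, cut at about 45% in these data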
#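 Material: GST/Flag-tagged HCV core106 proteins. Incubation: 4 h, 22.5 °C incubation. Read-out basis: inhibition (%) from 671 over 617 nm ratio. Measured by: TR-FRET, excitation 340 nm, emission 617 and 671 nm.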
# PABP1 MLLE inh: inhibitors of microRNA-mediated deadenylation, human PABP1 MLLE binding. GST-MLLE / FITC-PAM2 fluorescence polarization. inhibition, % at 20 µM. 0.36% of 360,000 active. P11940; in the data active means inhibition above about 35%, passing the limit was not always enough;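 further: plate controls were DMSO wells with GST-MLLE for no effect and wells lacking GST-MLLE protein for full effect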
# NS3 hel confirm: HCV NS3 helicase inhibition, confirmation assay; shares compounds with HCV NS3 hel inh; NS3 helicase DNA unwinding, Cy5 molecular beacon fluorescence; inhibition, % at 10.9 µM; 31% of 1,600 active; AID 1943;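 active means inhibition above the mean of all tested compounds plus 3 SD, cutoff set per campaign, cut at about 36% in these data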
# DNA FID counter-2: displaces DNA intercalator in HCV helicase counter-screen; inhibition, % at 7.9 µM; DNA fluorescent intercalator displacement, fluorescence; shares compounds with HCV NS3 hel inh; 4% of 1,600 active; in the data active means inhibition above about 37%;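 further: 0% = vehicle and 100% = reference compound; higher means more displacement of ethidium bromide from the DNA hairpin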
# DNA FID DR: DNA intercalator displacement in dose response; IC50, µM; 120 tested, under 10 active; fluorescent intercalator displacement from DNA, fluorescence; shares compounds with HCV NS3 hel inh
# * marks the source's active call; other numbers are inactive results; ? = inconclusive; nt = no result given; + = active, no number. Hits are enriched below; roughly 2% of the tested compounds scored in any of these assays. Unless noted, how the calls were made is not given here.
SMILES,PABP polyA inh,DNA FID counter-1,HCV NS3 hel inh,eIF4H inh,HCV core dimer,PABP1 MLLE inh,NS3 hel confirm,DNA FID counter-2,others
COc1cccc(/C=C2/C(=O)NN(c3ccc(F)cc3)C2=O)c1,4,-17,48*,9,nt,18,16,14,
O=C(CSc1nnc(-c2ccco2)c(-c2ccco2)n1)c1ccccc1,101*,-21,41*,110*,45,22,91*,45*,
O=C1NC(=O)/C(=C/c2ccccc2OCc2ccccc2)S1,6,-21,6,0,0,5,nt,nt,
CCc1cc(C(=O)Cc2ccc(F)cc2)c(O)cc1O,-5,-5,-7,5,-1,2,nt,nt,
O=c1[nH]n2c(=O)c3c([nH]c2c1N=Nc1cccc(Cl)c1)CCC3,-3,-28,31,3,12,17,nt,nt,
COc1ccc(/C(O)=C2/C(=O)C(=O)N(c3ccccn3)C2c2cccc(Cl)c2)cc1 (centres undefined),8,-38,44*,6,14,-6,44*,-30,
CN(C)S(=O)(=O)c1cccc(-c2nn(-c3ccccc3)cc2/C=C2\SC(=S)NC2=O)c1,+,-13,32,?,52*,-82,nt,nt,
Clc1ccccc1Cn1c(/C=C/c2ccco2)nc2ccccc21,0,-20,52*,70,-3,-63,11,-23,
COc1cc(/C=N/NC(=O)[C@H](Cc2c[nH]c3ccccc23)NC(=O)OCC(C)C)cc([N+](=O)[O-])c1O,21,-24,50*,-8,-14,6,59*,-14,
Cc1cc(C)n(-c2ccc(C(=O)OCC(=O)c3ccc(Br)s3)cc2)n1,3,-41,50*,5,27,-23,-4,-5,
COc1ccc(S(=O)(=O)N(Cc2ccccc2)c2ccccc2C(=O)O)cc1,14,-36,-13,-8,7,1,nt,nt,
Cc1ccc(-c2nc3c(c(=O)c4ccccc4n3C)c(=O)n2Cc2ccco2)cc1,13,-39,38*,19,21,11,23,-6,
O=C(NCCc1cccs1)C12CN(Cc3ccccc3)CC1C(c1cccc([N+](=O)[O-])c1)=NO2 (centres undefined),4,-16,56*,-12,18,5,2,-21,
Nc1cc2c(cc1[N+](=O)[O-])OCCO2,-3,-5,-2,-5,-16,2,nt,nt,
CCOC(=O)/C=C(C)\C=C\c1c[nH]c2ccccc12,-9,-17,45*,-18,-3,-29,2,10,
O=C(O)Cn1c2c(c3ccccc31)CSc1ccc(Cl)cc1-2,23,13,37*,7,10,36,84*,-10,
COc1cc2cc3c(N)c(C(=O)Nc4sc(C)c(C)c4C#N)sc3nc2cc1OC,71*,-3,37*,89*,3,-33,50*,-14,DNA FID DR=>79
O=C1CS/C(=N\N=C\c2ccco2)N1c1ccccc1,32*,-15,41*,85*,30,-24,15,20,
Cc1ccc(S(=O)(=O)N2CCC(=O)c3ccccc32)cc1,nt,nt,nt,nt,nt,9,nt,nt,
CCCC(=O)Nc1nnc([C@H]2C[C@H](O)[C@@H](CO)O2)s1,nt,nt,nt,nt,nt,5,nt,nt,
CCOC(=O)c1c(NC(=O)C2C3C=CC(CC3)C2C(=O)O)sc(C)c1C (centres undefined),1,-19,3,7,2,23,nt,nt,
O=C(c1cc2ccccc2o1)N1CCN(S(=O)(=O)c2ccc(F)c(F)c2F)CC1,nt,nt,nt,nt,nt,-38,nt,nt,
Cc1ccc(-n2sc3ccccc3c2=O)cc1S(=O)(=O)N1CCCCC1,5,-28,47*,-3,24,8,21,-29,
COc1ccccc1C(CNC(=O)CNC(=O)c1cccc(Cl)c1)N1CCCC1 (centres undefined),nt,nt,nt,nt,nt,0,nt,nt,
CC(C)c1ccc(NC(=O)c2ccccc2NC(=O)C2CCCCC2C(=O)O)cc1 (centres undefined),0,-49,45*,2,nt,7,48*,-52,
SMILES,PABP polyA inh,DNA FID counter-1,HCV NS3 hel inh,eIF4H inh,HCV core dimer,PABP1 MLLE inh,NS3 hel confirm,DNA FID counter-2,others
O=C1c2ccccc2C(=O)N1Cc1ccc2c(c1)OCO2,-1,-4,3,-7,0,-5,nt,nt,
Cc1ccc(S(=O)(=O)N(Cc2ccc(Cl)cc2)c2ccccc2C(=O)O)cc1,-1,-32,36*,-6,3,-2,41*,-24,
COc1cc(C2C3=C(COC3=O)Oc3cc4c(cc32)OCO4)cc(OC)c1O (centres undefined),nt,nt,nt,nt,nt,-3,nt,nt,
CC(C)(C)c1ccc(-c2cn(-c3ccc(Br)cc3)c3[n+]2CCCS3)cc1,3,2,-74,11,nt,-23,nt,nt,
COc1ccccc1NC(=S)NC1CCCC1,nt,nt,nt,nt,0,-17,nt,nt,
COc1ccc(CCNC(=O)CC(=O)N/N=C\c2ccc(OCC(N)=O)cc2)cc1OC,nt,nt,nt,nt,nt,17,nt,nt,
Cc1ccc(SC(CC(=O)c2ccc(F)cc2)C(=O)O)cc1 (centres undefined),-2,-14,43*,-3,-10,32,-23,1,
c1ccc2c(c1)ncn2-c1cncnc1,nt,nt,nt,nt,nt,10,nt,nt,
Nc1c(C(=O)Nc2ccccc2)sc2nc(-c3ccco3)ccc12,76*,0,83*,75*,8,-16,14,6,
ClCc1csc(N/N=C/c2cccs2)n1,5,-1,43*,-7,18,nt,4,16,
O=C1OC(c2ccco2)=N/C1=C\c1ccc(-c2cccc(C(F)(F)F)c2)o1,-13,-30,37*,45,17,-45,47*,-4,DNA FID DR=>79
Nc1c(O)ccc2c1C(=O)c1ccccc1C2=O,-1,18,43*,?,-155,nt,11,27,
CC(=O)Oc1ccc(C(=O)Nc2cccc(-c3nnc(-c4ccco4)o3)c2)cc1,-35,1,51*,-4,7,-8,16,-20,
COc1cc(OC)c(N(C)S(=O)(=O)c2cccc(C(=O)OCC(=O)N(C)C3CCCCC3)c2)cc1Cl,nt,nt,nt,nt,nt,-9,nt,nt,
